Reference: paper PMC13065758 (Nature Communications, 2026)

Experiments:
[1] = Plasma stability assay, human plasma; format: in vitro ADME
Method in brief: (§1)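 Test compound was spiked at 10 μM into human or mouse plasma and incubated at 37 °C with shaking for 0, 30 or 120 min. Proteins were precipitated with acetonitrile containing 1 μM chlorpropamide internal standard and removed by centrifugation. Analyte/internal-standard area ratios were measured by LC-MS/MS and expressed as percent remaining versus 0 min.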

[2] = Plasma stability assay, mouse plasma; format: in vitro ADME
Method in brief: as §1

Work on `CCN(CC)CCOC(=O)c1ccc(N)cc1` [Procaine] yielded a remaining at 2 h, 10 μM [1] of 0.03% and a remaining at 2 h, 10 μM [2] of 3.13%.
